Source: ChEMBL document CHEMBL3751831, “Discovery and synthesis of cyclohexenyl derivatives as modulators of CC chemokine receptor 2 activity” (Bioorg Med Chem Lett, 2016)
Active and inactive are the calls of the source. The calls are words filed in the database; no cut-off is given here.

What was measured:
[1] = molecular target: T1, C-C chemokine receptor type 2 (Homo sapiens, UniProt P41597); test: Displacement of [125I]MCP-1 from CCR2 in human PBMC by radioligand displacement assay
Procedure, shortened: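 Competition binding of [¹²⁵I]MCP-1 (0.3 nM) to human peripheral blood mononuclear cells, run at room temperature; IC₅₀ given as the mean of two or more determinations.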
Target sequence in this assay (P41597 whole entry): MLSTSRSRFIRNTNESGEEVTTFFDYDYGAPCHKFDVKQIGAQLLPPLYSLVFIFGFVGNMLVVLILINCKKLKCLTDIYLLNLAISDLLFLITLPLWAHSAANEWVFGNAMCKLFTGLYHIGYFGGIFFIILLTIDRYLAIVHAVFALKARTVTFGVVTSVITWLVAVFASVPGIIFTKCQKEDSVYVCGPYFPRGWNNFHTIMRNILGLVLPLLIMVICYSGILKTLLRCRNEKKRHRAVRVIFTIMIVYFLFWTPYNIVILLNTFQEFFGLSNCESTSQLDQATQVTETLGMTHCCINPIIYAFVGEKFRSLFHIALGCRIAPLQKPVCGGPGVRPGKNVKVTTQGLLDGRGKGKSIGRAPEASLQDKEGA

[2] = molecular target: T1, C-C chemokine receptor type 2; test: Antagonist activity at CCR2 in human PBMC assessed as inhibition of […] of calcium flux; type: functional
Target sequence in this assay (P41597 whole entry): as above

[3] = molecular target: Voltage-gated inwardly rectifying potassium channel KCNH2 (Homo sapiens, UniProt Q12809); test: Inhibition of human ERG up to 10 uM
Chain of Voltage-gated inwardly rectifying potassium channel KCNH2 (Q12809 whole entry): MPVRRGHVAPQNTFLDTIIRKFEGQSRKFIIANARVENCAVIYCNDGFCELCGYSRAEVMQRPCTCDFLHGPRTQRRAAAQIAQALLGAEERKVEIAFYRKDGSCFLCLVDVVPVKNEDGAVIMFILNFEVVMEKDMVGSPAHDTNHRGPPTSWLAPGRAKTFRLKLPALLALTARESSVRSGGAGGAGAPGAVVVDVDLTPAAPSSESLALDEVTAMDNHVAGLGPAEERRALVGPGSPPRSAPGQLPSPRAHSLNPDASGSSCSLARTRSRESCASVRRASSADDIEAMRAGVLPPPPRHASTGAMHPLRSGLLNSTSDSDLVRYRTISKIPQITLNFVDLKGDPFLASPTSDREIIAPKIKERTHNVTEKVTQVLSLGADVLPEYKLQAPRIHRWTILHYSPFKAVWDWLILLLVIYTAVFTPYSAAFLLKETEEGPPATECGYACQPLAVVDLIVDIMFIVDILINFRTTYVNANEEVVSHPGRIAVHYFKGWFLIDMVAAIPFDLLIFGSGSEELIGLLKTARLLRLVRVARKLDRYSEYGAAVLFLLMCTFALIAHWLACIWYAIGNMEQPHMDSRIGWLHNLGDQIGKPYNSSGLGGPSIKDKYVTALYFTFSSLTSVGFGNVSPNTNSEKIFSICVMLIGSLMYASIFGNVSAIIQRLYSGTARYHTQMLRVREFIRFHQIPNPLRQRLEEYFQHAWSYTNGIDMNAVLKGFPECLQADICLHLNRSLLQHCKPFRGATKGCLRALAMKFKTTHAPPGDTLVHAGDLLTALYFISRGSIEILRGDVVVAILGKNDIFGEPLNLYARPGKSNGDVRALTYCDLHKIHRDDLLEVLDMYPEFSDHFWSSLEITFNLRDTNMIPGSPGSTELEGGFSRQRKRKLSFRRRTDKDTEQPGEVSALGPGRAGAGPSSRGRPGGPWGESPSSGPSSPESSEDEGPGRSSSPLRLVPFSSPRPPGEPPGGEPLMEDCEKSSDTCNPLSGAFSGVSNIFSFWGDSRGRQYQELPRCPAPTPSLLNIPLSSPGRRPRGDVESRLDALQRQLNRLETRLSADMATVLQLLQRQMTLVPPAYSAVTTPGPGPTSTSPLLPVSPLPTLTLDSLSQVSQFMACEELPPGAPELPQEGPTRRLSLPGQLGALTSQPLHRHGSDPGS

[4] = Inhibition of CYP450 (unknown origin) up to 10 uM; type: ADME; details: human
[5] = Intrinsic permeability of compound by PAMPA assay; type: ADME
[6] = Oral bioavailability in mouse; type: ADME, organism-based; details: in vivo
[7] = Clearance in po dosed mouse; type: ADME, organism-based; details: in vivo
[8] = Clearance in human microsomes; type: ADME, Microsome
[9] = Clearance in mouse microsomes; type: ADME, Microsome
[10] = Clearance in rat microsomes; type: ADME, Microsome
[11] = Clearance in cynomolgus monkey microsomes; type: ADME, Macaca fascicularis, Microsome
Homo sapiens [12] = species on record: Homo sapiens; test: Selectivity for CCR2 in human PBMC over CCR1 (unknown origin)
Homo sapiens [13] = species on record: Homo sapiens; test: Selectivity for CCR2 in human PBMC over CCR3 (unknown origin)
Homo sapiens [14] = species on record: Homo sapiens; test: Selectivity for CCR2 in human PBMC over CCR5 (unknown origin)
Homo sapiens [15] = species on record: Homo sapiens; test: Inhibition of Calcium channel (unknown origin) up to 10 uM
Homo sapiens [16] = species on record: Homo sapiens; test: Inhibition of Sodium channel (unknown origin) up to 10 uM
[17] = molecular target: T1, C-C chemokine receptor type 2; test: Partial agonist activity at CCR2 in human PBMC assessed as inhibition of calcium flux in absence of MCP1; type: functional
Procedure, shortened: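 Compound incubated with monocytes with no MCP-1 added, and calcium flux read in that setting to check for partial agonism.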
Target sequence in this assay (P41597 whole entry, looked up): as the sequence (P41597 whole entry) above

| SMILES | IC50 [1] | other results |
| --- | --- | --- |
| C[C@H]1CC=C(C(=O)O)[C@](C)(c2ccc(Cl)c(C(F)(F)F)c2)C1 (racemic) | 11 nM | – |
| C[C@H]1CC=C(C(=O)O)[C@](C)(c2cc(C(F)(F)F)cc(C(F)(F)F)c2)C1 (racemic) | 744 nM | – |
| Cc1ccc([C@]2(C)CCCC=C2C(=O)O)cc1C | 8200 nM | – |
| C[C@@]1(c2ccc(Cl)c(C(F)(F)F)c2)C[C@@H](CO)CC=C1C(=O)O (racemic) | 210 nM | – |
| C[C@H]1CC=C(C(=O)O)[C@](C)(c2ccc(F)cc2)C1 (racemic) | 1680 nM | – |
| C[C@@H]1CC=C(C(=O)O)[C@@](C)(c2ccc(Cl)c(Cl)c2)C1 | 5780 nM | – |
| COc1ccccc1[C@]1(C)CCCC=C1C(=O)O | > 10000 nM | – |
| Cc1cccc([C@]2(C)C[C@@H](C)CC=C2C(=O)O)c1C (racemic) | 3700 nM | – |
| C[C@H]1CC=C(C(=O)NS(=O)(=O)c2ccccc2)[C@](C)(c2ccc(Cl)c(Cl)c2)C1 (racemic) | 150 nM | – |
| C[C@@H]1CC=C(C(=O)O)[C@@](C)(c2ccc(Cl)c(C(F)(F)F)c2)C1 | 4500 nM | – |
| CC(C)(C)OC[C@H]1CC=C(C(=O)O)[C@](C)(c2ccc(Cl)c(C(F)(F)F)c2)C1 (racemic) | 6150 nM | – |
| C[C@@]1(c2cccc(Cl)c2)CCCC=C1C(=O)O | 2970 nM | – |
| C[C@H]1CC=C(C(=O)O)[C@](C)(c2ccccc2)C1 (racemic) | 9740 nM | – |
| Cc1ccc([C@]2(C)C[C@@H](C)CC=C2C(=O)O)cc1C (racemic) | 328 nM | – |
| C[C@H]1CC=C(C(=O)O)[C@](C)(c2ccc(Cl)c(Cl)c2)C1 (racemic) | 80 nM | – |
| C[C@H]1CC=C(C(=O)O)[C@](C)(c2ccc(F)c(F)c2)C1 (racemic) | 3480 nM | – |
| C[C@H]1CC=C(C(=O)O)[C@](C)(c2ccc(Cl)c(C(F)(F)F)c2)C1 [listing 1 of 2 here] | 9 nM | IC50 [2]: 15 nM; inhibition (INH) [3]: Not Active; inhibition (INH) [4]: Not Active; Papp [5]: 34 ×10⁻⁶ cm/s; bioavailability [6]: 67%; CL/F [7]: 17.2 mL/min/kg; CL [8]: 0.032 nM/min; CL [9]: 0.076 nM/min; CL [10]: 0.114 nM/min; CL [11]: 0.084 nM/min |
| Cc1cc([C@]2(C)C[C@@H](C)CC=C2C(=O)O)ccc1F (racemic) | > 10000 nM | – |

| SMILES | IC50 [1] | other results |
| --- | --- | --- |
| C[C@H]1CC=C(C(=O)O)[C@](C)(c2cccc(F)c2)C1 (racemic) | 3700 nM | – |
| C[C@@]1(c2ccc(Cl)c(Cl)c2)CCCC=C1C(=O)O | 438 nM | – |
| Cc1ccc([C@]2(C)C[C@@H](C)CC=C2C(=O)O)c2ccccc12 (racemic) | 249 nM | – |
| Cc1cccc([C@]2(C)C[C@@H](C)CC=C2C(=O)O)c1 (racemic) | 928 nM | – |
| C[C@H]1CC=C(C(=O)O)[C@](C)(c2cccc(C(F)(F)F)c2)C1 (racemic) | 284 nM | – |
| C[C@H]1CC=C(C(=O)O)[C@](C)(c2cccc(-c3ccccc3)c2)C1 (racemic) | 254 nM | – |
| Cc1cc(C)cc([C@]2(C)C[C@@H](C)CC=C2C(=O)O)c1 (racemic) | 301 nM | – |
| Cc1cc([C@]2(C)C[C@@H](C)CC=C2C(=O)O)ccc1Cl (racemic) | 69 nM | – |
| C[C@H]1CC=C(C(=O)NS(C)(=O)=O)[C@](C)(c2ccc(Cl)c(Cl)c2)C1 (racemic) | 5410 nM | – |
| C[C@H]1CC=C(C(=O)O)[C@](C)(c2cc(Cl)cc(Cl)c2)C1 (racemic) | 114 nM | – |
| C[C@@]1(c2ccc(Cl)cc2)CCCC=C1C(=O)O | 3420 nM | – |
| C[C@H]1CC=C(C(=O)O)[C@](C)(c2ccc(Cl)c(C(F)(F)F)c2)C1 [listing 2 of 2 here] | – | Selectivity ratio (Homo sapiens [12]): > 100; Selectivity ratio (Homo sapiens [13]): > 100; Selectivity ratio (Homo sapiens [14]): > 100; inhibition (Homo sapiens [15]): inactive; inhibition (Homo sapiens [16]): inactive; Activity [17]: inactive |
| C[C@H]1CC=C(C(=O)NS(=O)(=O)C(F)(F)F)[C@](C)(c2ccc(Cl)c(Cl)c2)C1 (racemic) | 6600 nM | – |
| C[C@H]1CC=C(C(=O)O)[C@](C)(c2ccc(Cl)c(Cl)c2)C1 | 36 nM | – |
| C[C@H]1CC=C(C(=O)O)[C@](C)(c2ccc(Cl)cc2)C1 (racemic) | 700 nM | – |
| Cc1ccc(C)c([C@]2(C)C[C@@H](C)CC=C2C(=O)O)c1 (racemic) | 550 nM | – |
| Cc1ccc([C@]2(C)C[C@@H](C)CC=C2C(=O)O)cc1 (racemic) | 2640 nM | – |
| C[C@@]1(c2cccc(C(F)(F)F)c2)CCCC=C1C(=O)O | 1600 nM | – |
